Assay results from ChEMBL document CHEMBL2057169, “Discovery of novel tricyclic compounds as squalene synthase inhibitors” (Bioorg Med Chem, 2012).

What was measured:
Squalene synthase = biological target: T1, Squalene synthase (Rattus norvegicus, UniProt Q02769); test: Inhibition of squalene synthase in rat hepatic cells; format: cell-based
T1 sequence (Q02769 whole entry): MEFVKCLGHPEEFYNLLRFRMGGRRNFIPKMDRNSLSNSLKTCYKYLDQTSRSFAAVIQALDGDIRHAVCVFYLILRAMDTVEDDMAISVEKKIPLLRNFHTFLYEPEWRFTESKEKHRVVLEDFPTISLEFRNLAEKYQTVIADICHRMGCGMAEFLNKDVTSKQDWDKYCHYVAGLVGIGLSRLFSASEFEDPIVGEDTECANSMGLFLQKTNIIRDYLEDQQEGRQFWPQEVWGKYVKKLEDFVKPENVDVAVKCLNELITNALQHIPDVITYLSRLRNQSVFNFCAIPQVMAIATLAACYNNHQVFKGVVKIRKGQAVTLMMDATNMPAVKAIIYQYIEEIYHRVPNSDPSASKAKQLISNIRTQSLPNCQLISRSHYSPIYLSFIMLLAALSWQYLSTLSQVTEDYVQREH

Hepatocyte = test: Inhibition of cholesterol synthesis in rat hepatocytes assessed as formation of cholesterol using [14C]mevalonolactone as substrate after 1 hr by radioactivity assay; format: functional, cell-based
Method in brief: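 Rat hepatocytes isolated by two-step portal-vein perfusion (EGTA buffer, then 0.05% collagenase). Cells were kept if viability was over 80% by trypan blue and seeded at 10^6 cells/well in DMEM with 10% LPDS. Next day they got 5% LPDS medium with inhibitor at 0–3000 nM for 1 h at 37 °C, then [14C]mevalonolactone for 1 h. Lysates were saponified, [14C]cholesterol corrected by [3H]cholesterol recovery and BCA protein, and % inhibition taken versus 0 nM wells. Triplicate wells; three experiments.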

Rattus norvegicus = test: Inhibition of cholesterol synthesis in Wistar rat liver assessed as reduction of [14C]-cholesterol level at 3 mg/kg, po administered as single dose measured after 1 hr by liquid scintillation counting; format: functional
Method in brief: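 Male Wistar rats, 6 weeks old, n = 4-6, dosed orally at 3 mg/kg in 0.5% methylcellulose, with equimolar NaOH or NaHCO3 added; vehicle-only controls. At 1 h, [14C]mevalonic acid (5 µCi/5 ml/kg) was given ip, and rats were killed 1 h later.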

marmosets [1] = test: Lipid lowering effect in marmosets assessed as reduction in plasma HDL-cholesterol level at 100 mg/kg, po administered once daily for 7 days; format: functional; settings: Callitrichinae sp., in Callithrix jacchus, 168 h
Method in brief: (§1)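 Common marmosets, n = 8 per group, matched for body weight and plasma lipids. They were dosed orally at 100 mg/kg in 0.5% methylcellulose (5 ml/kg) once daily for 7 days. Nonfasted blood was drawn before dosing and the morning after the last dose. HDL was precipitated, then its cholesterol assayed enzymatically; non-HDL = total minus HDL cholesterol. Change was expressed relative to pre-values.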

marmosets [2] = test: Lipid lowering effect in marmosets assessed as reduction in plasma total cholesterol level at 100 mg/kg, po administered once daily for 7 days; format: functional; settings: Callitrichinae sp., in Callithrix jacchus, 168 h; method in brief: as §1
marmosets [3] = test: Lipid lowering effect in marmosets assessed as reduction in plasma triglyceride level at 100 mg/kg, po administered once daily for 7 days; format: functional; settings: Callitrichinae sp., in Callithrix jacchus, 168 h; method in brief: as §1
marmosets [4] = test: Lipid lowering effect in marmosets assessed as reduction in plasma non HDL-cholesterol level at 100 mg/kg, po administered once daily for 7 days; format: functional; settings: Callitrichinae sp., in Callithrix jacchus, 168 h; method in brief: as §1

Row | IC50 (Squalene synthase) [nM] | SMILES | IC50 (Hepatocyte) [nM] | inhibition in vivo at 3 mg/kg (Rattus norvegicus) [%] | inhibition in vivo at 100 mg/kg (marmosets [1]) [%] | inhibition in vivo at 100 mg/kg (marmosets [2]) [%] | inhibition in vivo at 100 mg/kg (marmosets [3]) [%] | inhibition in vivo at 100 mg/kg (marmosets [4]) [%]
1 | 1.1 | COc1cccc([C@H]2O[C@H](CCn3nnnc3CC(=O)O)c3cccn3-c3ccc(Cl)cc32)c1OC | 130 | – | – | – | – | –
2 | 2.9 | COc1cccc([C@H]2O[C@H](CC(=O)NCCC(=O)O)c3cccn3-c3ccc(Cl)cc32)c1OC | 160 | – | – | – | – | –
3 | 3.1 | COc1cccc([C@H]2O[C@H](CCn3cc(CC(=O)O)cn3)c3cccn3-c3ccc(Cl)cc32)c1OC | 62 | 34 | – | – | – | –
4 | 2.3 | COc1cccc([C@H]2O[C@H](CC(=O)NCC(=O)O)c3cccn3-c3ccc(Cl)cc32)c1OC | 94 | – | – | – | – | –
5 | > 600 | COc1cccc([C@@H]2O[C@@H](CC(=O)N3CCC(CC(=O)O)CC3)c3cccn3-c3ccc(Cl)cc32)c1OC | – | – | – | – | – | –
6 | 4.3 | COc1cccc([C@H]2O[C@H](CC(=O)N3CCN(CC(=O)O)CC3)c3cccn3-c3ccc(Cl)cc32)c1OC | 150 | – | – | – | – | –
7 | 0.89 | COc1cccc([C@H]2O[C@H](CCn3nnc(C(=O)O)n3)c3cccn3-c3ccc(Cl)cc32)c1OC | 18 | 38 | – | – | – | –
8 | 7 | COc1cccc([C@H]2O[C@H](CCC(=O)N3CC(CC(=O)O)C3)c3cccn3-c3ccc(Cl)cc32)c1OC | 36 | 41 | – | – | – | –
9 | 0.81 | COc1cccc([C@H]2O[C@H](CCn3nncc3CC(=O)O)c3cccn3-c3ccc(Cl)cc32)c1OC | 41 | 50 | – | – | – | –
10 | 4 | COc1cccc([C@H]2O[C@H](CC(=O)Nc3cccc(C(=O)O)c3)c3cccn3-c3ccc(Cl)cc32)c1OC | 150 | – | – | – | – | –
11 | 3.3 | COc1cccc(C2OC(CC(=O)O)c3cccn3-c3ccc(Cl)cc32)c1OC (racemic) | 250 | – | – | – | – | –
12 | 2.1 | COc1cccc([C@H]2O[C@H](CCn3cc(C(=O)O)cn3)c3cccn3-c3ccc(Cl)cc32)c1OC | 54 | 56 | – | – | – | –
13 | 0.51 | COc1cccc([C@H]2O[C@H](CCn3cc(CC(=O)O)nn3)c3cccn3-c3ccc(Cl)cc32)c1OC | 24 | 66 | -8 | 10 | 24 | 21
14 | 0.59 | COc1cccc([C@H]2O[C@H](CCn3cc(C(=O)O)nn3)c3cccn3-c3ccc(Cl)cc32)c1OC | 25 | 44 | – | – | – | –
15 | 3.1 | COc1cccc([C@H]2O[C@H](CCC(=O)O)c3cccn3-c3ccc(Cl)cc32)c1OC | > 1000 | – | – | – | – | –
16 | 3.4 | COc1cccc([C@H]2O[C@H](CC(=O)N3CCC(C(=O)O)CC3)c3cccn3-c3ccc(Cl)cc32)c1OC | 170 | – | – | – | – | –
17 | 2.2 | COc1cccc([C@H]2O[C@H](CCC(=O)N3CC(C(=O)O)C3)c3cccn3-c3ccc(Cl)cc32)c1OC | 23 | 31 | – | – | – | –
18 | 2.3 | COc1cccc([C@H]2O[C@H](CC(=O)N3CCC[C@H](C(=O)O)C3)c3cccn3-c3ccc(Cl)cc32)c1OC | 60 | – | – | – | – | –
19 | 2.7 | COc1cccc(C2OC(CC(=O)N3CCC(CC(=O)O)CC3)c3cccn3-c3ccc(Cl)cc32)c1OC (racemic) | 63 | – | – | – | – | –
20 | 220 | COC(=O)CC1OC(c2cccc(OC)c2OC)c2cc(Cl)ccc2-n2cccc21 (racemic) | – | – | – | – | – | –
21 | 1.6 | COc1cccc([C@H]2O[C@H](CCn3nccc3CC(=O)O)c3cccn3-c3ccc(Cl)cc32)c1OC | 210 | 5 | – | – | – | –
22 | 1.1 | COc1cccc([C@H]2O[C@H](CCn3nnc(CC(=O)O)n3)c3cccn3-c3ccc(Cl)cc32)c1OC | 36 | 86 | 6 | 14 | 12 | 21

The next lines start with the compound.

Row | SMILES | IC50 (Squalene synthase) [nM] | IC50 (Hepatocyte) [nM] | inhibition in vivo at 3 mg/kg (Rattus norvegicus) [%] | inhibition in vivo at 100 mg/kg (marmosets [1]) [%] | inhibition in vivo at 100 mg/kg (marmosets [2]) [%] | inhibition in vivo at 100 mg/kg (marmosets [3]) [%] | inhibition in vivo at 100 mg/kg (marmosets [4]) [%]
23 | COc1cccc([C@H]2O[C@H](CCn3nnc(C4(C(=O)O)CC4)n3)c3cccn3-c3ccc(Cl)cc32)c1OC | 1.7 | 52 | 53 | – | – | – | –
24 | COc1cccc([C@H]2O[C@H](CCC(=O)N3CCOC(C(=O)O)C3)c3cccn3-c3ccc(Cl)cc32)c1OC (stereo partly drawn) | 1.6 | 9.7 | 13 | – | – | – | –
25 | COc1cccc([C@H]2O[C@H](CCn3nnc(COC(C)(C)C(=O)O)n3)c3cccn3-c3ccc(Cl)cc32)c1OC | 2.5 | 10 | 51 | – | – | – | –
26 | COc1cccc([C@H]2O[C@H](CCn3nnc(C(C)(C)C(=O)O)n3)c3cccn3-c3ccc(Cl)cc32)c1OC | 1.1 | 58 | 44 | – | – | – | –
27 | COc1cccc([C@H]2O[C@H](CC(=O)N3CCC(CC(=O)O)CC3)c3cccn3-c3ccc(Cl)cc32)c1OC | – | 49 | – | -11 | 4 | 28 | 9
28 | COc1cccc(C2OC(CC(=O)O)c3ccc(CN4CCOCC4)n3-c3ccc(Cl)cc32)c1OC (racemic) | 7.6 | 160 | – | – | – | – | –
29 | O=C(O)CC1OC(c2cccc(Cl)c2Cl)c2cc(Cl)ccc2-n2cccc21 (stereo not drawn) | 52 | – | – | – | – | – | –
30 | CCC(CC)(OCc1cn(CC[C@H]2O[C@H](c3cccc(OC)c3OC)c3cc(Cl)ccc3-n3cccc32)nn1)C(=O)O | 1.7 | 14 | 45 | – | – | – | –
31 | O=C(O)CC1OC(c2cccc3c2OCCO3)c2cc(Cl)ccc2-n2cccc21 (stereo not drawn) | 440 | – | – | – | – | – | –
32 | COc1cccc([C@H]2O[C@H](CCn3cc(COCC(=O)O)nn3)c3cccn3-c3ccc(Cl)cc32)c1OC | 0.68 | 19 | 18 | – | – | – | –
33 | COc1cccc([C@H]2O[C@H](CCC(=O)N3CCC(OCCC(=O)O)CC3)c3cccn3-c3ccc(Cl)cc32)c1OC | 1.4 | 35 | 23 | – | – | – | –
34 | COc1cccc([C@H]2O[C@H](CCC(=O)N3CCC[C@H](C(=O)O)C3)c3cccn3-c3ccc(Cl)cc32)c1OC | 1.4 | 70 | 53 | -21 | 9 | 21 | 23
35 | COc1cccc(C2OC(CC(=O)O)c3ccc(CN(C)C)n3-c3ccc(Cl)cc32)c1OC (racemic) | 540 | – | – | – | – | – | –
36 | COc1cccc([C@H]2O[C@H](CCC(=O)N3CCC(OCC(=O)O)CC3)c3cccn3-c3ccc(Cl)cc32)c1OC | 0.8 | 7.2 | 18 | – | – | – | –
37 | COc1cccc([C@H]2O[C@H](CCC(=O)N3CCC(COCC(=O)O)CC3)c3cccn3-c3ccc(Cl)cc32)c1OC | 0.9 | 10 | 7 | – | – | – | –
38 | COc1cccc(C2OC(CC(=O)O)c3ccc(Cl)n3-c3ccc(Cl)cc32)c1OC (racemic) | 1.6 | 560 | – | – | – | – | –
39 | COc1cccc([C@H]2O[C@H](CCC(=O)N3CCC(CC(=O)O)CC3)c3cccn3-c3ccc(Cl)cc32)c1OC | 2.4 | 93 | 35 | – | – | – | –
40 | COc1cccc([C@H]2O[C@H](CCn3nnc(CCC(=O)O)n3)c3cccn3-c3ccc(Cl)cc32)c1OC | 0.85 | 70 | 64 | – | – | – | –
41 | COc1cccc([C@H]2O[C@H](CCC(=O)N3CCN(CC(=O)O)C(=O)C3)c3cccn3-c3ccc(Cl)cc32)c1OC | 2.2 | 11 | 1 | – | – | – | –
42 | COc1cccc([C@H]2O[C@H](CCn3cc(COC(C)(C)C(=O)O)nn3)c3cccn3-c3ccc(Cl)cc32)c1OC | 0.69 | 7.3 | 36 | – | – | – | –
43 | O=C(O)CC1OC(c2cccc3ccccc23)c2cc(Cl)ccc2-n2cccc21 (stereo not drawn) | > 600 | – | – | – | – | – | –
44 | COc1cccc([C@H]2O[C@H](CC(=O)N3CCC(CC(=O)O)CC3)C(=O)N(CC(C)(C)COC(C)=O)c3ccc(Cl)cc32)c1OC [LAPAQUISTAT ACETATE] | – | – | – | 14 | 23 | 25 | 29
